Results on two compounds are retold here after paper PMC12475083 (Scientific Reports, 2025).

Structures are written as SMILES.

For orientation: IC50 means the concentration needed to halve the response being measured.

Sequence of hHDAC1 (Q13547 whole entry): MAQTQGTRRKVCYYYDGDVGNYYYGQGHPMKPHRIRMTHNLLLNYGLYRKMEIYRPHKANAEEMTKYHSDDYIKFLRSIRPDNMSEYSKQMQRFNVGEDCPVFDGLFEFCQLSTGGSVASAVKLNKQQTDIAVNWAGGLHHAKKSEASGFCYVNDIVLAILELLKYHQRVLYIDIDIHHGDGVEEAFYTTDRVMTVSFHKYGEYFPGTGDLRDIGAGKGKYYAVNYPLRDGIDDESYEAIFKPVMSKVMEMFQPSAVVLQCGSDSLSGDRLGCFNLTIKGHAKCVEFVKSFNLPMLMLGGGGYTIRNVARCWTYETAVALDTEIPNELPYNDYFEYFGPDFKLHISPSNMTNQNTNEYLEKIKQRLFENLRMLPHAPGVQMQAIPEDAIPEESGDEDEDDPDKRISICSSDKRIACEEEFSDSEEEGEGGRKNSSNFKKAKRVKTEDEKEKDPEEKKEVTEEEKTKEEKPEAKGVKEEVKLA

The first assay deals with T1, hHDAC6 (Homo sapiens, UniProt Q9UBN7).
T1 sequence (Q9UBN7 1-1215): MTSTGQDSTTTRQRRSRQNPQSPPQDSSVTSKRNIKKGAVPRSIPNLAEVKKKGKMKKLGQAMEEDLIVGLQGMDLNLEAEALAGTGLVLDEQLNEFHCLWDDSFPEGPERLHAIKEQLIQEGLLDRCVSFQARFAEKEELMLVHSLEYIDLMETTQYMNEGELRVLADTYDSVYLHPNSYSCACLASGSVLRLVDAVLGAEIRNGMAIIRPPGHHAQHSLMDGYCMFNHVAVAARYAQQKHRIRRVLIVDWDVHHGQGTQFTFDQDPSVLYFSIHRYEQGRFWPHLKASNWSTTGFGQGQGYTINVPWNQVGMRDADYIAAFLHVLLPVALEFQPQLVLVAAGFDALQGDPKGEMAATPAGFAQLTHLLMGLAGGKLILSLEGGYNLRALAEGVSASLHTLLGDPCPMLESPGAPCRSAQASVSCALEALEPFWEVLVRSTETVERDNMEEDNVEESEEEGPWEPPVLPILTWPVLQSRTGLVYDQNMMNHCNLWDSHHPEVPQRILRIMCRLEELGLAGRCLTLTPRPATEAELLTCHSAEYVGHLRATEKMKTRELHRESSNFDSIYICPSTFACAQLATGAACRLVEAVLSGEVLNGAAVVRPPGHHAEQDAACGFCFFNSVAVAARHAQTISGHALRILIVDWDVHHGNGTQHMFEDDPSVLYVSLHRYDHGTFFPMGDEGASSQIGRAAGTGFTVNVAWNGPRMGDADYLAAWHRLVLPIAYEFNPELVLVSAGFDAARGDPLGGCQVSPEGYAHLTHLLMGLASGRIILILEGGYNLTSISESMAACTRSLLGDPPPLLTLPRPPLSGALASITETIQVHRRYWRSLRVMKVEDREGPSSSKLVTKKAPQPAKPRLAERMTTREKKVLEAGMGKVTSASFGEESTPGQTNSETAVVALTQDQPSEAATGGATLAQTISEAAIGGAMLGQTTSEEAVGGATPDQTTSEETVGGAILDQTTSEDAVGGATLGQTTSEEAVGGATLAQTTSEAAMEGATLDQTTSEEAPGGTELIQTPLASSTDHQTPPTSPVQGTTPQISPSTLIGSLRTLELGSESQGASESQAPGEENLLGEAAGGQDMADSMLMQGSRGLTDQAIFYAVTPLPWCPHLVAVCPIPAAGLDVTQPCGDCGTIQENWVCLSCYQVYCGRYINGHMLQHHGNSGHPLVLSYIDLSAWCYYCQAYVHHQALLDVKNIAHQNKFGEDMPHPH
The assay is described as follows: biochemical. The note with it: inhibitor at 1 µM.
As to `Cc1ccc(S(=O)(=O)n2cc(CN3CCN(c4ccc(C(=O)NO)cc4)CC3)c3ccccc32)cc1` [Compound 2e, N-hydroxy-4-(4-((1-tosyl-1H-indol-3-yl)methyl)piperazin-1-yl)benzamide], the “hHDAC6 % @1 µM” value is listed as 35.3%.

Staying with this assay, now noted: inhibitor at 10 µM.
In the case of `Cc1ccc(S(=O)(=O)n2cc(CN3CCN(c4ccc(C(=O)NO)cc4)CC3)c3ccccc32)cc1` [Compound 2e, N-hydroxy-4-(4-((1-tosyl-1H-indol-3-yl)methyl)piperazin-1-yl)benzamide], the “hHDAC6 % @10 µM” value was 95%.

Still in this assay, the particulars now being: read-out: hHDAC6 IC50; recombinant human HDAC6.
With `O=C(NO)c1ccc(N2CCN(Cc3cnc4ccccc4c3)CC2)cc1` [Compound 2g, N-hydroxy-4-{4-[(quinolin-3-yl)methyl]piperazin-1-yl}benzamide], the IC50 turned out to be 0.13 ± 0.01 µM.

The target in the next assay is T2, drHDAC10 (Danio rerio, UniProt F1QCV2).
T2 sequence (F1QCV2 1-675): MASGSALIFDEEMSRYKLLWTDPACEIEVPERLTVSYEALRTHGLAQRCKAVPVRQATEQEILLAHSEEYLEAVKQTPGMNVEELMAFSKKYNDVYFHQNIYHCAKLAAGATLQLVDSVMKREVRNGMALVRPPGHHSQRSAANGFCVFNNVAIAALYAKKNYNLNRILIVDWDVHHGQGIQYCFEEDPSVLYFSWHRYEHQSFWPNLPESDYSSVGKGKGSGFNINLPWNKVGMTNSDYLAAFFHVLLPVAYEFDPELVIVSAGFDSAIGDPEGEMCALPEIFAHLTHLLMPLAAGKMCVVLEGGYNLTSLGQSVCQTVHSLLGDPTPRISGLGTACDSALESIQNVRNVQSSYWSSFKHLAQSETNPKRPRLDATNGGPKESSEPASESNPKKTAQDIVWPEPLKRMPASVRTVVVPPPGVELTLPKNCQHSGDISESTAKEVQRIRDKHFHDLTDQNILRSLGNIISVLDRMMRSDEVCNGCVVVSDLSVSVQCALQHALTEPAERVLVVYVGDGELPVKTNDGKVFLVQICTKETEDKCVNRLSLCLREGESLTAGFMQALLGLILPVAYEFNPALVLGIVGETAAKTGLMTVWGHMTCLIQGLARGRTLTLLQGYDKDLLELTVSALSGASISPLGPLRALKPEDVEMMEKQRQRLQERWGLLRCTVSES
The experiment in a line: Enzymatic in vitro HDAC10 inhibition assay. It counts as biochemical, zebrafish.
Conditions: not given
The essentials: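 Recombinant wild-type drHDAC10 (5 nM final) was preincubated 5 min with test compound at various concentrations in 20 mM HEPES pH 7.4 with 0.5 mg/mL BSA. The reaction was started with 50 µM Ac-spermidine-AMC and incubated 25 min at 25 °C. A stop solution containing 16 mM NDA derivatized the released primary amine. Fluorescence was read at λex 330 nm and λem 390 nm.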
For the compound `Cc1ccc(S(=O)(=O)n2cc(CN3CCN(c4ccc(C(=O)NO)cc4)CC3)c3ccccc32)cc1` [Compound 2e, N-hydroxy-4-(4-((1-tosyl-1H-indol-3-yl)methyl)piperazin-1-yl)benzamide], half-maximal inhibition (IC50) required 0.075 ± 0.012 µM.

Still in this assay, the particulars now being: read-out: IC50 drHDAC10 ± SD; zebrafish HDAC10, recombinant wild type.
As for `O=C(NO)c1ccc(N2CCN(Cc3cnc4ccccc4c3)CC2)cc1` [Compound 2g, N-hydroxy-4-{4-[(quinolin-3-yl)methyl]piperazin-1-yl}benzamide], the IC50 is 0.011 ± 0.001 µM.

Staying with this assay, now noted: tosyl analogue vs compound 2b.
Turning to `Cc1ccc(S(=O)(=O)n2cc(CN3CCN(c4ccc(C(=O)NO)cc4)CC3)c3ccccc32)cc1` [Compound 2e, N-hydroxy-4-(4-((1-tosyl-1H-indol-3-yl)methyl)piperazin-1-yl)benzamide], the “decrease in HDAC10 activity compared to unsubstituted counterpart compound 2b” value is listed as ~38 fold.

A further assay relates to Vero kidney cells. The experiment in a line: Cytotoxicity, WST-8 cell viability, non-cancer kidney cells. In kind it is cell-based. The note with it: Chlorocebus sabaeus, Vero, 48 h, read-out: Kidney cells IC50 Vero. The essentials: (§1)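 Cells were seeded at 10,000 cells/well and grown for 24 h. Test compounds were dissolved in DMSO, diluted in medium and added at 80, 40, 20 and 10 µM. Cells were then incubated for 48 h. Viability was read with WST-8 plus 1-methoxy PMS as formazan absorbance at 450 nm. Controls were doxorubicin (positive) and 0.25% DMSO (vehicle). IC50 came from concentration-response curves, mean ± SD (n = 3).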
For orientation: Tetrazolium dyes change colour on reduction, which living cells bring about.
Consider `Cc1ccc(S(=O)(=O)n2cc(CN3CCN(c4ccc(C(=O)NO)cc4)CC3)c3ccccc32)cc1` [Compound 2e, N-hydroxy-4-(4-((1-tosyl-1H-indol-3-yl)methyl)piperazin-1-yl)benzamide], for which the IC50 was determined as 13.2 ± 1.82 µM.

In the case of `O=C(NO)c1ccc(N2CCN(Cc3cnc4ccccc4c3)CC2)cc1` [Compound 2g, N-hydroxy-4-{4-[(quinolin-3-yl)methyl]piperazin-1-yl}benzamide], the IC50 was 51 ± 1.95 µM.

Another assay relates to BT-549 (breast carcinoma). The experiment in a line: Cytotoxicity, WST-8 cell viability. In kind it is cell-based, human. The note with it: Homo sapiens, BT-549, 48 h, read-out: Cancer cell lines IC50 BT-549. The essentials:
as §1
On to `Cc1ccc(S(=O)(=O)n2cc(CN3CCN(c4ccc(C(=O)NO)cc4)CC3)c3ccccc32)cc1` [Compound 2e, N-hydroxy-4-(4-((1-tosyl-1H-indol-3-yl)methyl)piperazin-1-yl)benzamide], for which the IC50 amounted to 9.71 ± 0.28 µM.

For `O=C(NO)c1ccc(N2CCN(Cc3cnc4ccccc4c3)CC2)cc1` [Compound 2g, N-hydroxy-4-{4-[(quinolin-3-yl)methyl]piperazin-1-yl}benzamide], the IC50 was > 69 µM.

The subject of another assay is SK-OV-3 (ovarian carcinoma). The assay is described as follows: Cytotoxicity, WST-8 cell viability. In kind it is cell-based, human. The note with it: Homo sapiens, SK-OV-3, 48 h, read-out: Cancer cell lines IC50 SK-OV-3. The essentials:
as §1
As to `Cc1ccc(S(=O)(=O)n2cc(CN3CCN(c4ccc(C(=O)NO)cc4)CC3)c3ccccc32)cc1` [Compound 2e, N-hydroxy-4-(4-((1-tosyl-1H-indol-3-yl)methyl)piperazin-1-yl)benzamide], the IC50 turned out to be 8.62 ± 0.42 µM.

With `O=C(NO)c1ccc(N2CCN(Cc3cnc4ccccc4c3)CC2)cc1` [Compound 2g, N-hydroxy-4-{4-[(quinolin-3-yl)methyl]piperazin-1-yl}benzamide], the IC50 is > 69 µM.

Another assay concerns the target T3, hHDAC8 (Homo sapiens, UniProt Q9BY41).
T3 sequence (Q9BY41 1-377): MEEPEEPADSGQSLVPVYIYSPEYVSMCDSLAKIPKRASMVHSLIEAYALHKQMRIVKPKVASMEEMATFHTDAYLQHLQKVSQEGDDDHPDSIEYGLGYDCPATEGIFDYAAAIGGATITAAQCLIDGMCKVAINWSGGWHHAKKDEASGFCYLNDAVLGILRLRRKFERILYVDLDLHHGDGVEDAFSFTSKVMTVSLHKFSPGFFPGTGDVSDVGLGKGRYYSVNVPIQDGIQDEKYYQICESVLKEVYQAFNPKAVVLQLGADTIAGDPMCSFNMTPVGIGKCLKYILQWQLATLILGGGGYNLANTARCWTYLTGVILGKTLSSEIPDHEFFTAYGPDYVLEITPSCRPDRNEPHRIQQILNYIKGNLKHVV
The experiment in a line: biochemical. It counts as biochemical. The conditions noted are these: inhibitor at 1 µM.
With `Cc1ccc(S(=O)(=O)n2cc(CN3CCN(c4ccc(C(=O)NO)cc4)CC3)c3ccccc32)cc1` [Compound 2e, N-hydroxy-4-(4-((1-tosyl-1H-indol-3-yl)methyl)piperazin-1-yl)benzamide], the “hHDAC8 % @1 µM” value was 26.9%.

The assay is the same for the next values; noted with them: inhibitor at 10 µM.
In the case of `Cc1ccc(S(=O)(=O)n2cc(CN3CCN(c4ccc(C(=O)NO)cc4)CC3)c3ccccc32)cc1` [Compound 2e, N-hydroxy-4-(4-((1-tosyl-1H-indol-3-yl)methyl)piperazin-1-yl)benzamide], the “hHDAC8 % @10 µM” value was 87.9%.

Still in this assay, the particulars now being: read-out: hHDAC8 IC50; recombinant human HDAC8.
As for `O=C(NO)c1ccc(N2CCN(Cc3cnc4ccccc4c3)CC2)cc1` [Compound 2g, N-hydroxy-4-{4-[(quinolin-3-yl)methyl]piperazin-1-yl}benzamide], the IC50 stood at 0.3 ± 0.02 µM.

A further assay addresses hHDAC1 (Homo sapiens, UniProt Q13547). The assay is described as follows: biochemical. The note with it: inhibitor at 1 µM. It counts as biochemical.
On to `Cc1ccc(S(=O)(=O)n2cc(CN3CCN(c4ccc(C(=O)NO)cc4)CC3)c3ccccc32)cc1` [Compound 2e, N-hydroxy-4-(4-((1-tosyl-1H-indol-3-yl)methyl)piperazin-1-yl)benzamide], for which the “hHDAC1 % @1 µM” value amounted to 7.3%.

Consider `O=C(NO)c1ccc(N2CCN(Cc3cnc4ccccc4c3)CC2)cc1` [Compound 2g, N-hydroxy-4-{4-[(quinolin-3-yl)methyl]piperazin-1-yl}benzamide], for which the “hHDAC1 % @1 µM” value was found to be 32.1%.

The assay is the same for the next values; noted with them: inhibitor at 10 µM.
As for `Cc1ccc(S(=O)(=O)n2cc(CN3CCN(c4ccc(C(=O)NO)cc4)CC3)c3ccccc32)cc1` [Compound 2e, N-hydroxy-4-(4-((1-tosyl-1H-indol-3-yl)methyl)piperazin-1-yl)benzamide], the “hHDAC1 % @10 µM” value came out at 67.2%.

As for `O=C(NO)c1ccc(N2CCN(Cc3cnc4ccccc4c3)CC2)cc1` [Compound 2g, N-hydroxy-4-{4-[(quinolin-3-yl)methyl]piperazin-1-yl}benzamide], the “hHDAC1 % @10 µM” value worked out at 79.4%.

For a further assay, the system named is SK-MEL (melanoma). The experiment in a line: Cytotoxicity, WST-8 cell viability. In kind it is cell-based, human. The conditions noted are these: Homo sapiens, 48 h, read-out: Cancer cell lines IC50 SK-MEL. The essentials:
as §1
Regarding `Cc1ccc(S(=O)(=O)n2cc(CN3CCN(c4ccc(C(=O)NO)cc4)CC3)c3ccccc32)cc1` [Compound 2e, N-hydroxy-4-(4-((1-tosyl-1H-indol-3-yl)methyl)piperazin-1-yl)benzamide], the IC50 is 8.82 ± 0.7 µM.

On to `O=C(NO)c1ccc(N2CCN(Cc3cnc4ccccc4c3)CC2)cc1` [Compound 2g, N-hydroxy-4-{4-[(quinolin-3-yl)methyl]piperazin-1-yl}benzamide], for which the concentration for half-maximal inhibition (IC50) was > 69 µM.

A further assay deals with KB (epidermal carcinoma). The assay is described as follows: Cytotoxicity, WST-8 cell viability. It counts as cell-based, human. The conditions noted are these: Homo sapiens, 48 h, read-out: Cancer cell lines IC50 KB. The essentials: as §1
In the case of `Cc1ccc(S(=O)(=O)n2cc(CN3CCN(c4ccc(C(=O)NO)cc4)CC3)c3ccccc32)cc1` [Compound 2e, N-hydroxy-4-(4-((1-tosyl-1H-indol-3-yl)methyl)piperazin-1-yl)benzamide], the IC50 came to 10 ± 0.7 µM.

Turning to `O=C(NO)c1ccc(N2CCN(Cc3cnc4ccccc4c3)CC2)cc1` [Compound 2g, N-hydroxy-4-{4-[(quinolin-3-yl)methyl]piperazin-1-yl}benzamide], the IC50 was > 69 µM.
